Assay results pooled from the literature.
Target: Serine/threonine-protein kinase DCLK3 (DCLK3, Homo sapiens, UniProt Q9C098)
Residues used in one study (Q9C098 1-648): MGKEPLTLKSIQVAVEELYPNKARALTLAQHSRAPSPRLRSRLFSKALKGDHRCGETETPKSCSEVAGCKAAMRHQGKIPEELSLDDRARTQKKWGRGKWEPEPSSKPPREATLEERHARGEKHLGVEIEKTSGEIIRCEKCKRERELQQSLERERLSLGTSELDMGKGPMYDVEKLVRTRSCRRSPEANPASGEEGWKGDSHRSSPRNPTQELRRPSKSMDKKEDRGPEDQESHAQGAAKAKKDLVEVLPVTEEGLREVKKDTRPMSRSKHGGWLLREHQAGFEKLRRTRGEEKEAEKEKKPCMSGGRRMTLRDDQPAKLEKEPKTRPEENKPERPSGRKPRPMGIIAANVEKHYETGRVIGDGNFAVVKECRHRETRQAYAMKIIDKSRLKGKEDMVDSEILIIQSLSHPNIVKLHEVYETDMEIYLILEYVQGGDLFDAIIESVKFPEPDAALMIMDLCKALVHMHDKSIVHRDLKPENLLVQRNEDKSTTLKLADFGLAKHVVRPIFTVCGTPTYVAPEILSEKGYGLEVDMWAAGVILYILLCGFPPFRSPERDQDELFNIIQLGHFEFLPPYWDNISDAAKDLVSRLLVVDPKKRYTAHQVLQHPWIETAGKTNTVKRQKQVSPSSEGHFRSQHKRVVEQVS

Compound | effect on | method | tested at | remaining binding
C=CC(=O)N1CCC(C(=O)NCC(=O)N2CCN(c3nc(-c4cnc(N)nc4C(F)F)nc(N4CCOCC4)n3)CC2)CC1 | binding | competition with immobilised ligand | 1 µM | 96%
N[C@@H]1CCN(c2nccc(-c3cnn4ncccc34)n2)C1 | binding | – | 1 µM | 100%
O=C(NS(=O)(=O)c1ccc(NCC2CCOCC2)c([N+](=O)[O-])c1)c1ccc(N2CCN(Cc3ccc(C(F)(F)F)cc3-c3ccc(Cl)cc3)CC2)cc1Oc1cnc2[nH]ccc2c1 | cell-free assay | competition with immobilised ligand | 1 µM | 93%
c1cncc(-c2cccc(Nc3nccc(NC4CCCCC4)n3)c2)c1 | binding | competition with immobilised ligand | 10 µM | 80%
O=C(c1ccc(Nc2ncc(Cl)c(-c3ccc(Cl)s3)n2)cc1)N1CCC(N2CCCC2)CC1 | binding | competition with immobilised ligand | 1 µM | 14%
COc1ccnn2ncc(-c3ccnc(N(C)C)n3)c12 | binding | – | 1 µM | 100%
FC(F)(F)Oc1cccc(-c2cnc3ccc(-c4ccncc4)nn23)c1 | cell-free assay | competition with immobilised ligand | 5 µM | 100%
O=C(NCCCN1CCOCC1)c1ccc(Nc2nccc(-c3cc4ccccc4s3)n2)cc1 | binding | competition with immobilised ligand | 1 µM | 0.4%
Cn1cc(Cl)c2c(Oc3c(F)cc(Nc4cc(Cl)nc(N)n4)cc3F)ccnc21 | cell-free assay | competition with immobilised ligand | 0.1 µM | 89%
COc1cnc(Nc2cccc(S(N)(=O)=O)c2)nc1N1CCN(c2ccccc2)CC1 | binding | competition with immobilised ligand | 1 µM | 71%
C[C@H](c1cccc(C#N)c1)n1cc(Cl)cc(C(N)=O)c1=N | cell-free assay | competition with immobilised ligand | 1 µM | 99%
CN(C)c1ncc(F)c(-c2cnn3ncccc23)n1 | binding | – | 1 µM | 100%
N#CC1(c2ccccn2)CCN(Cc2cc(C(=O)N3CCCC3)c(=O)n3ccccc23)CC1 | cell-free assay | competition with immobilised ligand | 1 µM | 100%
Nc1ncc2c(n1)-c1c([nH]c3ccc(C#CC4CC4)cc13)CCCC2 | binding | competition with immobilised ligand | 1 µM | 100%
Cc1cnn2ncc(-c3ccnc(N(C)C)n3)c2c1 | binding | – | 1 µM | 93%
CC1=C(C#N)[C@@H](c2ccc3[nH]nc(C)c3c2)C(C#N)=C(c2ccc(Cl)cc2)N1 | cell-free assay | competition with immobilised ligand | 1 µM | 71.3%
C[C@H]1CCN(c2nccc(-c3cnn4ncccc34)n2)C1 | binding | – | 1 µM | 93%
O=C(NCCCN1CCOCC1)c1ccc(Nc2ncc(Cl)c(-c3ccc(Cl)s3)n2)cc1 | binding | competition with immobilised ligand | 1 µM | 1.9%
CC1CCCN1c1nccc(-c2cnn3ncccc23)n1 (stereo not drawn) | binding | – | 1 µM | 100%
CN([C@@H]1CCc2c(CC(=O)O)c3ccccc3n2C1)S(=O)(=O)c1ccc(F)cc1 | cell-free assay | competition with immobilised ligand | 1 µM | 99%
O=C(NCC1CCOCC1)c1n[nH]cc1NC(=O)c1c(F)cccc1F | binding | competition with immobilised ligand | 1 µM | 61%
